RGS4 pot: RGS4 potentiation or activation; HEK293 M3R/inducible RGS4, carbachol calcium flux Fluo4; stronger effect = lower value; B-score at 10 µM; hit rate 0.92% among 310,000; AID 463111;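 active means B-score of the integrated calcium signal more than 4 SD below the library mean, with starting fluorescence not abnormally high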;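 further: negative B-score means reduced calcium response which marks RGS4 activation or potentiation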
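Material: M3R-expressing HEK293 line, RGS4 induced by doxycycline | Schedule: Overnight RGS4 induction, 30 min dye load 37 °C, 20 min compound RT | Measured by: Fluo4 fluorescence kinetic imaging of calcium | Read-out: Integrated calcium ratio converted to B score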
MrgX1 antagonist: blocks BAM8-22 activation of human MrgX1 receptor | Q96LB2 | MRGX1-HEK293 calcium flux, Fluo-4, BAM8-22 antagonism; stronger effect = lower value | hit rate 1.3% among 310,000 | B-score at 10 µM;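 active means calcium-response B-score plate-corrected more than 3 library SD below zero, starting fluorescence within 5 deviations, no agonist response on first addition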;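 further: peak minus trough fluorescence over baseline after final BAM8-22 challenge near maximal dose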
Target sequence (Q96LB2 whole entry, looked up): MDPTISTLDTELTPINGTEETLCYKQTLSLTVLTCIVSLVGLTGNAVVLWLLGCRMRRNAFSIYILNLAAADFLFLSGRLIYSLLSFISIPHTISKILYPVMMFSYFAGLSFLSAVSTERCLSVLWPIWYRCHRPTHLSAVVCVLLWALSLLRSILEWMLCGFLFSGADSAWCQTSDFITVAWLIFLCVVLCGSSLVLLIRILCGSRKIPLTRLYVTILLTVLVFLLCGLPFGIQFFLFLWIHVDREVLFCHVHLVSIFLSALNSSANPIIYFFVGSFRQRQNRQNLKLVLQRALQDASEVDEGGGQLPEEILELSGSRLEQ
MrgX1 agonist: agonists of human MrgX1 receptor. Q96LB2. MrgX1-HEK293 cells, Fluo-4 calcium fluorescence, agonist mode; stronger effect = higher value. B-score at 10 µM. hit rate 0.44% among 310,000. AID 588627;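 active means calcium response B-score plate-corrected fluorescence ratio at least 3 library SD, with starting fluorescence B-score inside 5 SD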
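System – MrgX1-expressing HEK293 cells · Incubation – cells plated overnight, dye loaded 0.5 h 37 °C, 0.5 h room temperature · Technique – kinetic Fluo-4 NW fluorescence of intracellular calcium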
RGS4 inh: inhibitors of human RGS4; P49798; HEK293 M3R/RGS4 inducible, Fluo-4 calcium flux; stronger effect = higher value; triggered by carbachol at its EC20; B-score at 10 µM; hit rate 0.45% among 310,000; AID 463165;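 active means B-score, a plate-corrected calcium signal, over three deviations above library mean, with baseline fluorescence within five deviations of library mean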;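 further: RGS4 expression induced by doxycycline in cells with stable M3 receptor; B-score is computed from the integrated fluorescence ratio over baseline after carbachol; higher B-score means a larger calcium signal and so more RGS4 inhibition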
Target sequence (P49798 whole entry, looked up): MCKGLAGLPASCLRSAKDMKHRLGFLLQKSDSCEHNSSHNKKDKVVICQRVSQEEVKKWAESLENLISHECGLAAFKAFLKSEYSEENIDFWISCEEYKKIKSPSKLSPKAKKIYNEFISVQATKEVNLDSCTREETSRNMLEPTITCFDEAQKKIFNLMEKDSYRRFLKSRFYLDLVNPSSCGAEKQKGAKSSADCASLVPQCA
MrgX1 PAM: allosterically activates human MrgX1 receptor signaling; hit rate 0.63% among 310,000; MrgX1-HEK293, Fluo-4 calcium flux, FDSS; stronger effect = higher value; B-score at 10 µM;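 active means plate-corrected calcium response at least 3 library SD above typical, normal starting fluorescence, not activating the receptor alone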;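 further: compound read alongside a low EC10 to EC30 dose of BAM8-22 agonist; peak minus trough fluorescence over baseline measured at the second addition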
MrgX1 allo conf: confirmation of human MrgX1 receptor positive allosteric modulators; MrgX1-HEK293, Fluo-4 calcium fluorescence, FDSS; AID 602413; activation (ratio percentage), % at 10 µM; hit rate 13% among 1,200; shares compounds with MrgX1 PAM;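 active means ratio at least 3 SD above the weak peptide control, stable starting fluorescence, no direct agonism earlier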;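 further: compound followed by low BAM8-22 agonist challenge near EC20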
MrgX1 antag conf: reconfirmed antagonist of human MrgX1 receptor signaling. AID 602420. MrgX1-HEK293, BAM8-22 calcium flux, Fluo-4; stronger effect = lower value. remaining BAM8-22 calcium response % of control (stronger effect = lower value), % at 10 µM. shares compounds with MrgX1 antagonist. hit rate 19% among 2,300;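 active means remaining agonist calcium response no higher than 100% minus 3 SD of agonist-only control wells, with starting fluorescence near control levels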;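 further: agonist BAM8-22 given at a near maximal EC90 to ECmax level; peak minus minimum fluorescence divided by baseline after agonist addition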
HEK293 Ca flux: MrgX1 antagonist counter-screen hit in parental HEK293 cells. shares compounds with MrgX1 antagonist. Fluo-4 calcium fluorescence, FDSS. fluorescence ratio F(max-min)/F0 at 10 µM. hit rate 2% among 4,000;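 active means duplicate-averaged calcium fluorescence ratio at least three times the standard deviation of buffer wells, a nonspecific response in parental cells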
HEK293 Ca counter: activity in parental HEK293 cells without MrgX1 | fluorescence ratio F(max-min)/F0 at 10 µM | hit rate 0.4% among 4,000 | shares compounds with MrgX1 antagonist | parental HEK293 calcium flux, Fluo-4 fluorescence ratio; stronger effect = higher value;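 active means calcium fluorescence ratio, averaged over duplicates, at least 3 SD of the buffer-well ratio, meaning a nonspecific response in receptor-free cells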;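 further: untransfected parental HEK293 lacking MrgX1 used as counterscreen for MrgX1 allosteric activators; fluorescence change taken during the second addition on a kinetic imager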
HEK293 Ca cntr2: MrgX1 activator counter-screen hit in parental HEK293 cells; shares compounds with MrgX1 antagonist; Fluo-4 calcium fluorescence (FDSS); stronger effect = higher value; hit rate 8.7% among 4,000; fluorescence ratio F(max-min)/F0 at 10 µM; AID 624115;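 active means calcium fluorescence ratio at least three times the spread of buffer wells, meaning a non-specific response in parental cells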
Numbers without * were called inactive; i = inactive; . = no result shown; ! = not active in a repeat. Only some compounds are listed: those with a hit (about 3.5% of all), similar ones and a draw of the others.

SMILES	RGS4 pot	MrgX1 antagonist	MrgX1 agonist	RGS4 inh	MrgX1 PAM	MrgX1 antag conf	HEK293 Ca flux	HEK293 Ca counter	HEK293 Ca cntr2	others
COc1ccc(C2=CC(c3sccc3C)n3nnnc3N2)cc1 (configuration not stated)	i	i	i	i	i	.	.	.	.
O=c1c(-c2ccccc2)[n+]([O-])c2ccccc2n1O	i	i	i	i	21*	.	i	i	i	MrgX1 allo conf=12%*
CCN1c2ccc(S(=O)(=O)N3CCOCC3)cc2N(Cc2ccc(OC)cc2)C1C (configuration not stated)	i	-4.7*	i	i	i	i	i	i	i
NC1=NC[C@H](Cc2ccc(O)cc2)N1CCc1cccc2ccccc12	i	-12*	i	i	9.6*	i	i	i	i	MrgX1 allo conf=i
Cc1ccccc1-n1c(SCC(=O)N(C)C2CCS(=O)(=O)C2)nc2ccccc2c1=O (configuration not stated)	i	i	i	i	14*	.	i	i	i	MrgX1 allo conf=i
CCN1CCN(c2sc(S(C)(=O)=O)nc2S(=O)(=O)c2ccc(C)cc2)CC1	i	i	i	i	i	.	.	.	.
O=C(c1nn(Cc2ccccc2)c(=O)c2ccccc12)N1CCN(c2ccccn2)CC1	i	i	i	i	i	.	.	.	.
Oc1ccc(C=NCCc2ccccc2)cc1	i	i	i	i	i	.	.	.	.
CCOC(=O)c1ccc2c(c1)nc(-c1ccccn1)n2CC	i	i	i	i	7.6*	.	i	i	i	MrgX1 allo conf=i
C=CCn1c(O)c(CN2CCOCC2)c(C)c(C#N)c1=O	i	-6.4*	i	i	i	i	i	i	i
COc1cc(C=Nc2ccccc2C(=O)Nc2ccccc2)cc(OC)c1OC	i	-5.5*	i	i	i	i	i	i	i
Cc1cccc(CCNC(=O)CNS(=O)(=O)c2ccc3nc(C)sc3c2)c1	i	i	i	i	i	.	.	.	.
COc1ccc(N=c2oc3ccccc3cc2C(=O)Nc2ccccn2)cc1OC	i	i	i	i	i	.	.	.	.
Clc1ccccc1C1Nc2cccc3cccc(c23)N1	i	i	i	i	i	.	.	.	.
CC1CN(c2nc3ccccc3cc2-c2ccccc2)CC(C)O1 (configuration not stated)	i	i	i	i	17*	.	i	i	i	MrgX1 allo conf=i
COc1ccc(N2C(=O)/C(=C/c3ccc([N+](=O)[O-])cc3)C=C2c2ccccc2)cc1	i	i	i	i	i	.	.	.	.
O=C(NN1C(=O)C2C3C=CC(C3)C2C1=O)c1ccccc1 (configuration not stated)	i	i	i	i	i	.	.	.	.
COc1ccc(C(=O)CCN2CCN(c3ccccc3OC)CC2)cc1	i	i	i	i	i	.	.	.	.
CCCCOc1ccc(NC(=O)CN2CCN(Cc3ccccc3)CC2)cc1	i	i	i	i	i	.	.	.	.
CCC(=O)N1CCc2cc(S(=O)(=O)N3CCCCCC3)ccc21	i	i	i	i	i	.	.	.	.
C/C(Cl)=C\Cn1c(NCCc2ccccc2)nc2c1c(=O)n(C)c(=O)n2C	i	i	i	i	i	.	.	.	.
Nc1ccccc1C(=O)NC12CC3CC(CC(C3)C1)C2	i	i	i	i	10*	.	i	i	i	MrgX1 allo conf=i
CCOc1c2ccoc2nc2c(OC)c(OC)ccc12	i	-5.7*	i	i	i	i	i	i	i
O=C(Nc1ccc(Cl)cc1)NC1CCCCC1Cc1ccco1 (configuration not stated)	i	i	i	i	15*	.	i	i	i	MrgX1 allo conf=5.5%*
CSCc1ccc(C(=O)NCc2ccccc2)cc1	i	i	i	i	i	.	.	.	.
SMILES	RGS4 pot	MrgX1 antagonist	MrgX1 agonist	RGS4 inh	MrgX1 PAM	MrgX1 antag conf	HEK293 Ca flux	HEK293 Ca counter	HEK293 Ca cntr2	others
COc1ccc(OC)c2sc(N(CCN(C)C)C(=O)c3cc(Cl)sc3Cl)nc12	i	i	i	i	21*	.	i	i	i	MrgX1 allo conf=i
NC1=NC[C@H](Cc2ccc(O)cc2)N1CCCCC1CCCCC1	i	i	i	i	9.3*	.	i	i	i	MrgX1 allo conf=i
Cc1cc(NCc2ccccn2)n2ncc(-c3ccc(Cl)cc3)c2n1	i	i	i	i	i	.	.	.	.
O=C(COC(=O)c1cc(Br)ccc1Cl)NC1CCCC1	i	i	i	i	8*	.	i	i	i	MrgX1 allo conf=i
O=C(COC(=O)COc1ccccc1)NCCc1ccccc1	i	-5.2*	i	i	i	i	i	i	i
O=C(CCCn1c(=S)[nH]c2ccsc2c1=O)Nc1ccc2c(c1)OCCO2	i	i	i	i	i	.	.	.	.
Cc1cc(C)c(S(N)(=O)=O)c(C)c1N(C)S(=O)(=O)c1ccc(Cl)cc1	i	i	i	i	i	.	.	.	.
CCc1cc2ccc(OC)cc2nc1SCC(=O)N1CCN(C(=O)c2ccco2)CC1	i	i	i	i	6.6*	.	i	i	i	MrgX1 allo conf=i
Cc1ccc(Cn2ncc3c(N4CCN(Cc5ccc(Cl)cc5)CC4)ncnc32)cc1	i	-12*	i	i	8.4*	84%*	i	i	i	MrgX1 allo conf=i
CC(=O)Nc1ccc(NC(=O)CSc2nnc(-c3ccco3)n2Cc2ccco2)cc1	i	i	i	i	7*	.	i	i	i	MrgX1 allo conf=i
Cc1cc(C)nc(NS(=O)(=O)c2ccc(N)cc2)n1	i	-4.7*!	i	i	i	i	i	i	i
COc1cc(C)c(NC(c2ccccc2)c2ccccc2)cc1OC	i	i	i	i	8.7*	.	i	i	i	MrgX1 allo conf=i

Assay outcomes (PubChem BioAssay)
